Experimental data pooled from the literature.
Compare with care: the assays were run in different laboratories. ≈ marks a conversion by molar mass, not a printed value.

| Compound | organism | test | system | setting | quantity | result |
| --- | --- | --- | --- | --- | --- | --- |
| Cc1c2ccncc2c(C)c2c1[nH]c1ccccc12 | Mycolicibacterium smegmatis | microbial killing, resazurin | – | – | MBC | 87.1 µM (≈ 21.5 µg/mL) |
| O=C1C2CC3CC(C2)CC1C3 | Mycolicibacterium smegmatis | microbial growth | – | 48 h | IC50 | > 500 µM |
| COc1ccc2c(ccc3oc([N+](=O)[O-])c(C)c32)c1 | Mycolicibacterium smegmatis | microbial growth, resazurin | MC^2155 | – | MIC90 | > 32 µg/mL |
| CC(C)[C@H](N)C(=O)OCCCCCn1cnc2nc(NCc3ccc(Cl)c(Cl)c3)[nH]c(=O)c21 | Lacticaseibacillus casei | microbial growth, agar dilution | – | 48 h | MIC | > 32 µg/mL |
| CC(C)=CCC/C(C)=C/CNCCNC1C2CC3CC(C2)CC1C3 (centres unmarked) | Mycolicibacterium smegmatis | microbial growth | – | 48 h | IC50 | 2.4 µM |
| O=[N+]([O-])c1cc2cc3ccc4oc([N+](=O)[O-])cc4c3cc2o1 | Mycolicibacterium smegmatis | microbial growth, resazurin | MC^2155 | – | MIC90 | 4 µg/mL (≈ 13.4 µM) |
| CCCCCOc1ccc(-c2cc(-c3ccc(C(=O)N[C@H]4C[C@@H](O)[C@@H](O)NC(=O)[C@@H]5[C@@H](O)[C@@H](C)CN5C(=O)[C@H]([C@H](O)CC(N)=O)NC(=O)[C@H]([C@H](O)[C@@H](O)c5ccc(O)c(OS(=O)(=O)O)c5)NC(=O)[C@@H]5C[C@@H](O)CN5C(=O)[C@H]([C@@H](C)O)NC4=O)cc3)no2)cc1 | Candida tropicalis | biofilm formation | – | 16 µg/mL | inhibition | 28% |
| Cn1cnc2nc(NCc3ccc(Cl)c(Cl)c3)[nH]c(=O)c21 | Lacticaseibacillus casei | microbial growth, agar dilution | – | 48 h | MIC | 32 µg/mL (≈ 98.7 µM) |
